Activity calls are given as the source filed them. The rule behind the calls is not given here.
Columns and labels:
Anthrax toxin receptor 2 = Anthrax toxin receptor 2 (Homo sapiens, UniProt P58335, C175A/R40C); assay: Inhibition of CMG2 (40 to 217) C175A and R40C double mutant (unknown origin) interaction to full length PA E733C mutant expressed in Escherichia coli by FRET assay
[1] = Cmax in C57BL/6J mouse at 20 mg/kg, ip after 6 to 24 hrs; assay type: ADME, organism-based; set-up: dose 20 mg/kg, route intraperitoneal; conditions: in vivo
Mus musculus [2] = assay: Toxicity in C57BL/6J mouse assessed as behavioral abnormalities at 20 mg/kg, po or 10 mg/kg, ip measured on day 5; assay type: organism-based; conditions: in vivo
Mus musculus [3] = assay: Toxicity in C57BL/6J mouse assessed as hunched posture at 20 mg/kg, po or 10 mg/kg, ip measured on day 5; assay type: organism-based; conditions: in vivo
Mus musculus [4] = assay: Toxicity in C57BL/6J mouse assessed as weight loss at 20 mg/kg, po or 10 mg/kg, ip measured on day 5; assay type: organism-based; conditions: in vivo
Mus musculus [5] = assay: Antiangiogenic activity in C57BL/6J mouse assessed as bFGF-induced angiogenesis at 20 mg/kg, po or 10 mg/kg, ip measured on day 5 by corneal micropocket assay; assay type: functional, organism-based; conditions: Cornea
Method in brief: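 bFGF pellet (80 ng) implanted in cornea; groups of five mice dosed daily from implantation day, either 20 mg/kg by oral gavage in 5% ethanol or 10 mg/kg/day IP in 2.5% DMSO/5% Cremaphor EL/5% Tween-80/7.5% N-methyl-2-pyrrolidone/0.9% NaCl; vehicle-only controls. Vascular response area measured by slit lamp on postoperative day 5, typically 10 eyes per group.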

[6] = Cytotoxicity against HMVEC at 1 to 30 uM after 24 to 72 hrs by fluorescence assay; conditions: human
Method in brief: (§1)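 HMVEC-d (EGM-2, before passage 7) seeded at 2000 cells/well, medium swapped after attachment for EGM-2 ± compound; grown 1 or 3 days, then quantified by Cyquant fluorescence. Fold-proliferation = experimental readout / day-0 ethanol-fixed wells; normalized to untreated wells. Four independent experiments, n=4 wells each; t-test with Bonferroni correction.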

[7] = Cytostatic toxicity against HMVEC at 1 to 30 uM after 24 to 72 hrs by fluorescence assay; conditions: human; method in brief: as §1
[8] = Antiangiogenic activity in HMVEC assessed as inhibition of endothelial cell migration after 4 hrs by stereomicroscopic analysis; assay type: functional, cell-based; conditions: Homo sapiens
Method in brief: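 HMVEC-d (EGM-2, used before passage 7) resuspended in EBM with 0.1% BSA, 20,000 cells on fibronectin-coated 8.0 μm-pore polycarbonate transwells; migration toward full (5%) serum media ± compound for 4 h. Non-migrated cells swabbed off, membranes fixed and Diff-Quick stained. Data normalized to untreated control; two independent experiments, n=3 each; IC50 from binding isotherm fit.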

Anthrax toxin receptor 2, sequence (P58335 34-489 R40C/C175A limits assumed): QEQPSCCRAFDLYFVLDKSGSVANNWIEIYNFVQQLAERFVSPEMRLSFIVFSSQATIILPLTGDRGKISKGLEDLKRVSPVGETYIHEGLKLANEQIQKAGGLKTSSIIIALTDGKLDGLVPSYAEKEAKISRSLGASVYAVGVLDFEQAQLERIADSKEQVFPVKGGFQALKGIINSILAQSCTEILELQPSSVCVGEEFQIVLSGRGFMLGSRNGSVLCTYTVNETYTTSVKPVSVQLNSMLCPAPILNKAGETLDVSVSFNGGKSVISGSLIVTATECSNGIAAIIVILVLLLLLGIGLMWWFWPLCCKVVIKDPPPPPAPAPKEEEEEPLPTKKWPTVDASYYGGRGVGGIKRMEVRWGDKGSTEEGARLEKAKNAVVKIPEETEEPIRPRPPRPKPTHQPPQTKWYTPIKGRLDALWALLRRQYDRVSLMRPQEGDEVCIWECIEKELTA

Oc1cc(O)c2c(c1)O[C@H](c1ccc(O)c(O)c1)[C@H](O)C2 [(-)-EPICATECHIN]
IC50 (Anthrax toxin receptor 2): > 300 µM

O=C(O)/C=C/c1ccc(O)c(O)c1 [CAFFEIC ACID]
IC50 (Anthrax toxin receptor 2): > 300 µM

COc1cc(/C=C/C(=O)CC(=O)/C=C/c2ccc(O)c(OC)c2)ccc1O [CURCUMIN]
IC50 (Anthrax toxin receptor 2): > 300 µM

O=C(O)CCc1ccc(O)c(O)c1 [DIHYDROCAFFEIC ACID]
IC50 (Anthrax toxin receptor 2): > 300 µM

NCCc1ccc(O)c(O)c1 [DOPAMINE]
IC50 (Anthrax toxin receptor 2): > 300 µM

Oc1cc(O)c2c(c1)O[C@H](c1cc(O)c(O)c(O)c1)[C@H](O)C2 [EPIGALLOCATECHIN]
IC50 (Anthrax toxin receptor 2): > 300 µM

COC(=O)c1cc(O)c(O)c(O)c1 [GALLIC ACID METHYL ESTER]
IC50 (Anthrax toxin receptor 2): > 300 µM

O=C(O)c1cc(O)c(O)c(O)c1 [GALLIC ACID]
IC50 (Anthrax toxin receptor 2): > 300 µM

COC(=O)c1ccc(O)c(O)c1 [METHYL PROTOCATECHUATE]
IC50 (Anthrax toxin receptor 2): > 300 µM

O=c1c(O)c(-c2cc(O)c(O)c(O)c2)oc2cc(O)cc(O)c12 [MYRICETIN]
IC50 (Anthrax toxin receptor 2): > 300 µM

O=C(OC[C@H]1O[C@@H](OC(=O)c2cc(O)c(O)c(O)c2)[C@H](OC(=O)c2cc(O)c(O)c(O)c2)[C@@H](OC(=O)c2cc(O)c(O)c(O)c2)[C@@H]1OC(=O)c1cc(O)c(O)c(O)c1)c1cc(O)c(O)c(O)c1 [PENTAGALLOYL GLUCOSE]
Cmax [1]: < 1000 nM | Activity (Mus musculus [2]): Non-toxic | Activity (Mus musculus [3]): Non-toxic | Activity (Mus musculus [4]): Non-toxic | inhibition (Mus musculus [5]): Active | Activity [6]: Non-toxic | Activity [7]: Non-toxic | IC50 [8]: 0.82 µM | IC50 (Anthrax toxin receptor 2): 0.3 µM

CCCOC(=O)c1cc(O)c(O)c(O)c1 [PROPYL GALLATE]
IC50 (Anthrax toxin receptor 2): > 300 µM

O=C(O)c1ccc(O)c(O)c1 [PROTOCATECHUIC ACID]
IC50 (Anthrax toxin receptor 2): > 300 µM

O=c1c(O)c(-c2ccc(O)c(O)c2)oc2cc(O)cc(O)c12 [QUERCETIN]
IC50 (Anthrax toxin receptor 2): > 300 µM

O=C(OC[C@H]1O[C@@H](OC(=O)c2cc(O)c(O)c(OC(=O)c3cc(O)c(O)c(O)c3)c2)[C@H](OC(=O)c2cc(O)c(O)c(OC(=O)c3cc(O)c(O)c(O)c3)c2)[C@@H](OC(=O)c2cc(O)c(O)c(OC(=O)c3cc(O)c(O)c(O)c3)c2)[C@@H]1OC(=O)c1cc(O)c(O)c(OC(=O)c2cc(O)c(O)c(O)c2)c1)c1cc(O)c(O)c(OC(=O)c2cc(O)c(O)c(O)c2)c1 [TANNIC ACID]
IC50 (Anthrax toxin receptor 2): > 300 µM

COc1cc(C(=O)O)ccc1O [VANILLIC ACID]
IC50 (Anthrax toxin receptor 2): > 300 µM
